According to ChEMBL document CHEMBL1932940, “Xanthohumol induces apoptosis in human malignant glioblastoma cells by increasing reactive oxygen species and activating MAPK pathways” (J Nat Prod, 2011):
The source made the active and inactive calls. The rule behind the calls is not given here.

Tests used:
[1] = target: T1, MAP kinase p38 (Homo sapiens) (UniProt O15264+Q15759+Q16539+P53778); experiment: Induction of p38 phosphorylation in human T98G cells at 20 uM after 30 to 60 mins for 2 hrs by Western blot analysis; type: cell-based
Procedure, shortened: (§1)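 T98G exposed to 20 μM for 5−120 min or 24 h, with or without 5 mM NAC. Lysates (Tris/deoxycholate/SDS/IGEPAL with protease and phosphatase inhibitors) immunoblotted with anti-p-ERK, ERK1/2 (1:1000), p-p38, p38; ECL detection; phospho signals normalized to total ERK1/2 or p38. Three experiments.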

T98G [2] = experiment: Induction of apoptosis in human T98G cells at 20 uM after 48 hrs by flow cytometric analysis pretreated with 5 uM JNK inhibitor SP600125 for 1 hr; type: functional, cell-based
Procedure, shortened: (§2)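 T98G pretreated with PD98059 (20 μM, 30 min), SB203580 (5 μM, 1 h) or SP600125 (5 μM, 1 h), then exposed to 20 μM for 48 h; hypodiploid nuclei quantified by propidium iodide flow cytometry. Means ± SEM, three experiments in triplicate.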

[3] = target: T1, MAP kinase p38 (Homo sapiens); experiment: Induction of p38 phosphorylation in human T98G cells at 20 uM measured after 24 hrs by Western blot analysis; type: cell-based; procedure, shortened: as §1
T98G [4] = experiment: Induction of apoptosis in human T98G cells assessed as increase in ROS production at 20 uM measured every 5 mins for 5 to 120 mins by DCFH-DA staining-based flow cytometric analysis in presence of 5 mM NAC; type: functional, cell-based
Procedure, shortened: (§3)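 T98G incubated with 20 μM, with or without 5 mM NAC pretreatment, for 5−120 min or 24 h; washed, resuspended at 2 × 10^5 cells/mL in HBSS with 10 μM DCFH-DA, 20 min at 37 °C; DCF fluorescence read by flow cytometry (FL1), also viewed by fluorescence microscopy.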

[5] = target: T2, Mitogen-activated protein kinase; ERK1/ERK2 (Homo sapiens) (UniProt P27361+P28482); experiment: Induction of Erk1/2 phosphorylation in human T98G cells at 20 uM measured every 5 mins for 2 hrs by Western blot analysis; type: cell-based; procedure, shortened: as §1
T2 sequence (P27361 whole entry, looked up): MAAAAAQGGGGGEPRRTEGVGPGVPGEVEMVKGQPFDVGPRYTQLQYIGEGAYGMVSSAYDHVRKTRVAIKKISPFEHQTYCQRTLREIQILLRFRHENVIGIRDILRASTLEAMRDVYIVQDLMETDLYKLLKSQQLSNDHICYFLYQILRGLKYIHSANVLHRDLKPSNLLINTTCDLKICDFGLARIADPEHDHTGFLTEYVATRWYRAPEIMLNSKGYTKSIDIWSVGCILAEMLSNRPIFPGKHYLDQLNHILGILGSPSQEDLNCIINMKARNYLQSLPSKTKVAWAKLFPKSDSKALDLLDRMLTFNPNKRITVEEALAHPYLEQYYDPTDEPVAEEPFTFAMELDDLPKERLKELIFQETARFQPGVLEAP
T2 sequence (P28482 whole entry, looked up): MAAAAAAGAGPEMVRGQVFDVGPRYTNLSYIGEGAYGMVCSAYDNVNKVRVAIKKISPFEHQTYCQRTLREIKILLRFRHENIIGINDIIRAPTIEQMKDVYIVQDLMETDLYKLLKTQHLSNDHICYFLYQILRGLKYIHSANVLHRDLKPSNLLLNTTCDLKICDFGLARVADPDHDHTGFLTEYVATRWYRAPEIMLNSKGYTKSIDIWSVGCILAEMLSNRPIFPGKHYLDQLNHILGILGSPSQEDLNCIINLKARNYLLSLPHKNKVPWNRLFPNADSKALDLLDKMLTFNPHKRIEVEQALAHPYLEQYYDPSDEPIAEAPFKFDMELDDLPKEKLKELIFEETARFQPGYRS

T98G [6] = experiment: Induction of apoptosis in human T98G cells assessed as cleavage PARP protein level at 20 uM after 24 hrs by Western blot analysis in presence of 5 mM NAC; type: functional, cell-based
Procedure, shortened: (§4)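 T98G exposed to 20 μM for various times (0−48 h), NAC 5 mM where stated. Total lysates, or digitonin-permeabilized cytosolic and mitochondrial fractions (10000g, 15 min, 4 °C) for cytochrome c, blotted for caspase-3, caspase-9, PARP (1:1000), Bcl-2 (1:500), cytochrome c; β-actin loading control; ECL detection. Three experiments.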

[7] = target: Mitogen-activated protein kinase 9 (Homo sapiens) (UniProt P45984); experiment: Induction of JNK phosphorylation in human T98G cells at 20 uM after 30 to 60 mins for 2 hrs by Western blot analysis; type: cell-based
Chain of Mitogen-activated protein kinase 9 (Homo sapiens) (P45984 whole entry, looked up): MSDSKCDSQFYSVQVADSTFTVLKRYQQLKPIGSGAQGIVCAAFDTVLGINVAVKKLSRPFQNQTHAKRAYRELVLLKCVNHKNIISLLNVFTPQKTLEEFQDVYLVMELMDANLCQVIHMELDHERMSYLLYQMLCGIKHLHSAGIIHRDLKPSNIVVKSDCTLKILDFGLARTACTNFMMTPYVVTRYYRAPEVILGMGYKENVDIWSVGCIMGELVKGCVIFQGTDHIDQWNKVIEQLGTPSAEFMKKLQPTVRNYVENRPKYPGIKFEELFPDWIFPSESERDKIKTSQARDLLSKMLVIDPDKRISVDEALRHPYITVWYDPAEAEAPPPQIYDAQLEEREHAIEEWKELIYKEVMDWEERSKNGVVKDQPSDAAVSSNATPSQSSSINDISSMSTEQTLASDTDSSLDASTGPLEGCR

T98G [8] = experiment: Induction of apoptosis in human T98G cells at 20 uM after 48 hrs by flow cytometric analysis pretreated with 20 uM Erk inhibitor PD98059 for 30 mins; type: functional; set-up: scale not given: the % may be the effect or the level left; procedure, shortened: as §2
T98G [9] = experiment: Induction of apoptosis in human T98G cells after 48 hrs by propidium iodide staining-based flow cytometric analysis; type: functional, cell-based
Procedure, shortened: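 Cells treated 1−50 μM for 24 or 48 h, washed in PBS, resuspended in 0.1% sodium citrate, 0.1% Triton X-100, 50 μg/mL propidium iodide, 30 min at 4 °C in dark. Nuclei analyzed by flow cytometry, DNA on log scale, debris gated out; percent hypodiploid (sub-G1) nuclei reported. Three experiments in triplicate.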

T98G [10] = experiment: Induction of apoptosis in human T98G cells assessed as increase in ROS production at 20 uM after 24 hrs by DCFH-DA staining-based flow cytometric analysis in presence of 5 mM NAC; type: functional, cell-based; procedure, shortened: as §3
T98G [11] = experiment: Induction of apoptosis in human T98G cells assessed as increase in caspase-9 expression level at 20 uM after 8 hrs by Western blot analysis; type: functional, cell-based; procedure, shortened: as §4
T98G [12] = experiment: Induction of apoptosis in human T98G cells assessed as increase in ROS production at 20 uM after 24 hrs by DCFH-DA staining-based flow cytometric analysis; type: functional, cell-based; procedure, shortened: as §3
[13] = target: T2, Mitogen-activated protein kinase; ERK1/ERK2 (Homo sapiens); experiment: Induction of Erk1/2 phosphorylation in human T98G cells at 20 uM measured after 24 hrs by Western blot analysis; type: cell-based; procedure, shortened: as §1
T98G [14] = experiment: Induction of cell cycle arrest in human T98G cells assessed as accumulation at G2/M phase at 1 to 20 uM after 48 hrs by flow cytometric analysis; type: functional, cell-based
Procedure, shortened: (§5)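 2 × 10^5 cells per dish exposed 48 h (1−20 μM per legend); harvested, fixed in cold 70% ethanol at −20 °C, stained with propidium iodide plus RNase A (100 U/mL) 30 min at room temperature; percentage in G1, S, G2/M by flow cytometry. Three experiments in triplicate.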

T98G [15] = experiment: Induction of apoptosis in human T98G cells assessed as decrease in Bcl-2 expression at 20 uM after 48 hrs by Western blot analysis; type: functional, cell-based; procedure, shortened: as §4
T98G [16] = experiment: Induction of apoptosis in human T98G cells assessed as caspase activation at 20 uM after 24 hrs pretreated with 25 uM pancaspase inhibitor Z-VAD-FMK; type: functional, cell-based
Procedure, shortened: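 T98G pretreated with Z-VAD-FMK (25 μM), then exposed to test agent; apoptotic (hypodiploid) nuclei quantified by propidium iodide flow cytometry. Means ± SEM, three experiments in triplicate.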

T98G [17] = experiment: Induction of apoptosis in human T98G cells assessed as increase in mitochondrial depolarization at 20 uM by […] fluorescence analysis; type: functional, cell-based; settings: TDE = time-dependent effect
Procedure, shortened: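 T98G treated with 20 μM for 4−24 h (NAC 5 mM where stated), then loaded with 5 nM TMRE for 30 min at 37 °C; fluorescence by flow cytometry (FL-2); percentage of cells with depolarized mitochondria reported. Three experiments in triplicate (n = 3 for NAC set).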

U-87 MG = experiment: Induction of cell cycle arrest in human U87MG cells assessed as accumulation at G0/G1 phase at 1 to 20 uM after 48 hrs by flow cytometric analysis; type: functional, cell-based; settings: U-87MG ATCC; procedure, shortened: as §5
T98G [18] = experiment: Induction of apoptosis in human T98G cells assessed as increase in cleaved PARP protein level at 20 uM after 24 hrs by Western blot analysis; type: functional, cell-based; procedure, shortened: as §4
T98G [19] = experiment: Anticancer activity against human T98G cells assessed as decrease in cell viability at 20 uM after 48 hrs by MTT assay; type: functional, cell-based
Procedure, shortened: (§6)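 Cells (T98G, U87-MG, NHA; 3 × 10^4 per well) plated, next day exposed to serial dilutions (1−50 μM) for 48 h at 37 °C, 5% CO2. MTT (5 mg/mL) added for 3 h; crystals solubilized in 50% DMF/20% SDS pH 4.5; OD at 620 nm. Viability = % of DMSO (0.1% final) controls. Means ± SEM, three experiments in triplicate.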

T98G [20] = experiment: Anticancer activity against human T98G cells assessed as decrease in cell viability at 50 uM after 48 hrs by MTT assay; type: functional; procedure, shortened: as §6
T98G [21] = experiment: Induction of apoptosis in human T98G cells at 20 uM after 48 hrs by flow cytometric analysis pretreated with 5 uM p38 inhibitor SB203580 for 1 hr; type: functional, cell-based; procedure, shortened: as §2
[22] = Toxicity in mouse; type: organism-based; settings: in vivo
[23] = target: T2, Mitogen-activated protein kinase; ERK1/ERK2 (Homo sapiens); experiment: Induction of Erk1/2 phosphorylation in human T98G cells at 20 uM measured every 5 mins for 2 hrs by Western blot analysis in presence of 5 mM of NAC; type: cell-based; procedure, shortened: as §1

COc1cc(O)c(CC=C(C)C)c(O)c1C(=O)/C=C/c1ccc(O)cc1 [XANTHOHUMOL]
Activity [1]: Active | Activity (T98G [2]): Active | Activity [3]: inactive | Activity (T98G [4]): inactive | Activity [5]: Active | Activity (T98G [6]): inactive | Activity [7]: inactive | Activity (T98G [8]): 50% | Activity (T98G [9]): Dose-dependent effect | Activity (T98G [10]): inactive | Activity (T98G [11]): Active | Activity (T98G [12]): Active | Activity [13]: Active | Activity (T98G [14]): inactive | Activity (T98G [15]): Active | Activity (T98G [16]): inactive | Activity (T98G [17]): tde | Activity (U-87 MG): inactive | Activity (T98G [18]): Active | Activity (T98G [19]): Active | Activity (T98G [20]): 70% | Activity (T98G [21]): inactive | LD50 [22]: 500 mg/kg | Activity [23]: inactive
